For six compounds, IC50 and Ki results are on record in ChEMBL document CHEMBL1153582, “Expedient solid-phase synthesis of both symmetric and asymmetric diol libraries targeting aspartic proteases” (Bioorg Med Chem Lett, 2009).

Assay [1] has as its target Protease (Human immunodeficiency virus 1, UniProt Q9YQ12). Nature of the assay: Inhibition of HIV1 protease by fluorescence microplate assay. A digest of the protocol:
(§1)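 Library products were used as crude material, without purification, for direct in situ screening in a standard fluorescence microplate assay. IC50 was taken from inhibition curves plotted against log inhibitor concentration in nM.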

The target of assay [2] is Plasmepsin I (Plasmodium falciparum, UniProt P39898). Briefly: Inhibition of Plasmodium falciparum plasmepsin-1 in fluorescence microplate assay. A digest of the protocol:
as §1

For assay [3], the target named is Plasmepsin II (Plasmodium falciparum, UniProt P46925). Nature of the assay: Inhibition of Plasmodium falciparum plasmepsin-2 in fluorescence microplate assay. The procedure, abridged:
as §1

pIC50, pKi: −log10 of the molar value.

A word on the pIC50: it is the negative decadic logarithm of the IC50, by convention in mol/L. Read a high pIC50 as a small IC50. As a reminder, the pKi is the Ki on a negative log10 scale, so that one unit is a factor of ten. A higher pKi goes with a low Ki.

Sequence of Protease (Q9YQ12 whole entry): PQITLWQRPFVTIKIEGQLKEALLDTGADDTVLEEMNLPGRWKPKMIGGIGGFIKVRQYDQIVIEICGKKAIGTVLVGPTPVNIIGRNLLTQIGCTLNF
Sequence of Plasmepsin I (P39898 whole entry): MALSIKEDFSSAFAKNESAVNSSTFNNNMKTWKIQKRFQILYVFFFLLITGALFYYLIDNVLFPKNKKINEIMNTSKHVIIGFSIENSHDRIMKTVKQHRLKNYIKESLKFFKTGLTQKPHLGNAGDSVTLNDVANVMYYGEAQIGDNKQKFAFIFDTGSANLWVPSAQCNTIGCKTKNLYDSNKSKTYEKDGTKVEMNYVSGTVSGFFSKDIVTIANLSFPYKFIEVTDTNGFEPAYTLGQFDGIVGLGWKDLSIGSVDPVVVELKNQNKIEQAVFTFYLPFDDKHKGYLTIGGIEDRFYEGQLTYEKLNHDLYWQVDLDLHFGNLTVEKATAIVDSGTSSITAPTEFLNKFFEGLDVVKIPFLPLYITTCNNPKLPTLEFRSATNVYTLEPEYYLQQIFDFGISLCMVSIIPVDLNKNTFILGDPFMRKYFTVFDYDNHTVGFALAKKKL
Sequence of Plasmepsin II (P46925 whole entry): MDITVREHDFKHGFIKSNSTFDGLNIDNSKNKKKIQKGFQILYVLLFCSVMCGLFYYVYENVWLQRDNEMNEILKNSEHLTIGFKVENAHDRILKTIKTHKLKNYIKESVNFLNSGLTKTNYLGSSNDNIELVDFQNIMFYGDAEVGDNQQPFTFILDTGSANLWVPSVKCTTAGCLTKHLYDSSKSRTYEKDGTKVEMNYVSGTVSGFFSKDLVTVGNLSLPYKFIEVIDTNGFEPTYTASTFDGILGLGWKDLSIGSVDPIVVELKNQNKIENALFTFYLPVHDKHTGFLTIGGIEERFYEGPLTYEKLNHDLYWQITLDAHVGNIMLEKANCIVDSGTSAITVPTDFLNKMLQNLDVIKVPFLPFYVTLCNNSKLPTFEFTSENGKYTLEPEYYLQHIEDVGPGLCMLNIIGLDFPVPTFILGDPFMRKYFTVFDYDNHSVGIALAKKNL

For `O=C(N[C@@H](Cc1ccccc1)[C@@H](O)[C@H](O)[C@H](Cc1ccccc1)NC(=O)c1ccc(F)cc1Cl)c1ccc(F)cc1Cl`, the pIC50 in assay [1] is 6.40; in assay [2], less than 4.60; in assay [3] it was less than 4.60. This compound also gave a negative logarithm of the Ki (pKi) in assay [1] of 6.40.

In the case of `O=C(N[C@@H](Cc1ccccc1)[C@@H](O)[C@H](O)[C@H](Cc1ccccc1)NC(=O)c1ccc(F)cc1Cl)c1ccc2c(c1)OCCO2`, the pIC50 in assay [1] was less than 4.60; in assay [2] it was less than 4.60; in assay [3], 4.93.

Consider `CC(C)C[C@H](NC(=O)CC1CCCCC1)[C@@H](O)[C@H](O)[C@H](CC(C)C)NC(=O)CC1CCCCC1`, for which the pIC50 in assay [1] is less than 4.60; in assay [2], 5.58; in assay [3], less than 4.60.

With `Cc1ccc(C(=O)N[C@@H](Cc2ccccc2)[C@@H](O)[C@H](O)[C@H](Cc2ccccc2)NC(=O)C2CCOC2)cn1` (some centres undefined), the pIC50 was less than 4.60 in assay [1], less than 4.60 in assay [2] and 4.90 in assay [3].

As to `O=C(CC1CCCCC1)N[C@@H](Cc1ccccc1)[C@@H](O)[C@H](O)[C@H](Cc1ccccc1)NC(=O)CC1CCCCC1`, the figures for the pIC50 in assay [1], in assay [2] and in assay [3] were less than 4.60, 5.36 and 5.41, respectively.

Turning to `COc1ccccc1C(=O)N[C@@H](CC(C)C)[C@@H](O)[C@H](O)[C@H](CC(C)C)NC(=O)c1ccccc1OC`, the figures for the pIC50 in assay [1], in assay [2] and in assay [3] were 5.88, less than 4.60 and less than 4.60, respectively.
